Source: PubChem (several laboratories)
Most compounds without a hit are left out; they make up all but 2% or so of the library.
FLuc act counter: firefly luciferase counter-screen for stimulation assays | 200,000 tested, under 10 active | P08659 | activation factor at 10 µM | ATPlite luciferase biochemical, luminescence, 10 min; 0 = ATP-free wells, 1 = DMSO control;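 active = luciferase activation factor, scaled between plate controls, of at least 2 with compound at 10 µM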
Target sequence (P08659 whole entry, looked up): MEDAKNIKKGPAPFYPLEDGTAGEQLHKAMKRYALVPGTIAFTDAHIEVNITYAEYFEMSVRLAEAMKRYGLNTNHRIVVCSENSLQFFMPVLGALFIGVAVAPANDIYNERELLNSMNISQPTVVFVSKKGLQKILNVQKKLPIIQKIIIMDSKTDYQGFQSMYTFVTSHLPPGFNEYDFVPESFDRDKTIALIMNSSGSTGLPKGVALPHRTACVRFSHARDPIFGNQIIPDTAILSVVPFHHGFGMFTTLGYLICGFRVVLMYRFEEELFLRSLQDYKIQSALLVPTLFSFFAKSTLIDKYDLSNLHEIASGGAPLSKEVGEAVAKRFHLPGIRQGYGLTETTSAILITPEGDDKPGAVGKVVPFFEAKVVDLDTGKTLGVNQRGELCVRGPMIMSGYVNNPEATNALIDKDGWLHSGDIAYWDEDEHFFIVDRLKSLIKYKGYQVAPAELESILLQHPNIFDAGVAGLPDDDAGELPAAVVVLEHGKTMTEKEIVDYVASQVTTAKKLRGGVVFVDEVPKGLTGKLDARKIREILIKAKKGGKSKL
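Assay system: Luciferase/luciferin detection reagent, cell-free biochemical luciferase assay / Read-out: luciferase activation / Benchmarks: No-ATP low control, compound-free enzyme-plus-ATP high control / Medium: PBS buffer for ATP / Detection: luminescence measurement of luciferase light output / Schedule: 10 min at ambient temperature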
PPC-1+TRAIL kill: compounds killing PPC-1 cancer cells with TRAIL present (potentiator screen, no TRAIL-free arm); PPC-1 cells + TRAIL, ATPLite viability luminescence; cell killing (% activity), % at 4 µM or 5 µM; 220,000 compounds, 0.41% hits; AID 1443;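 active = cell killing above 50% in the first pass at 4 µM, then a duplicate retest at 5 µM averaging 50% or more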;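 also: plate controls were cells with TRAIL plus DMSO for no effect and medium-only wells lacking cells for full effect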
HSP90 refold inh: blocks HSP90-mediated luciferase refolding in reticulocyte lysate | Rabbit reticulocyte lysate, luciferase refolding luminescence, 3 h | inhibition, % at 5.6 µM | 290,000 compounds, 0.91% hits | AID 1789;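 active = inhibition above the screen-wide mean plus 3 SD, computed separately per campaign, cut at about 16% in these data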;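 also: 0% = DMSO wells and 100% = 60 µM geldanamycin wells; inhibitors lower the luminescence because luciferase stays unfolded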
TRAIL sens C8: caspase-8 TRAIL sensitization. inhibition (viability loss, TRAIL sensitization), % at 10 µM. NB7+C8 cells + TRAIL, ATPlite viability luminescence. AID 624354. 360,000 compounds, 1% hits;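 active = compounds causing at least 50% loss of cell viability in the single-dose screen, relative to plate controls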
FLuc inhib CS: inhibits firefly luciferase, flagging false hits in luciferase inhibition screens. P08659. ATPLite firefly luciferase biochemical luminescence, 10 min. inhibition, % at 10 µM. 200,000 compounds, 1.5% hits;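 active = inhibition above about 50% when tested at 10 µM, limit read from the data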
HSP90 confirm: HSP90 inhibition, confirmation assay; rabbit reticulocyte lysate, luciferase refolding luminescence, 3 h; inhibition, % at 5.9 µM; 2,300 compounds, 64% hits; shares compounds with HSP90 refold inh; in the data active = inhibition above about 18%;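 also: 0% = vehicle wells and 100% = reference inhibitor wells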
FLuc counter: firefly luciferase inhibition, HSP90 counter-screen; shares compounds with HSP90 refold inh; 2,300 compounds, 48% hits; purified native firefly luciferase, luminescence; inhibition, % at 5.9 µM;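 active = inhibition above the mean inhibition of all tested sample wells plus 3 SD, cut at about 10% in these data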;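 also: 0% = DMSO with luciferase and 100% = wells lacking luciferase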
* = called active by the depositor; . = no result given.

SMILES	FLuc act counter	PPC-1+TRAIL kill	HSP90 refold inh	TRAIL sens C8	FLuc inhib CS	HSP90 confirm	FLuc counter
CCOc1ccccc1Nc1nc(-c2sc(NC(=O)c3cccc(Cl)c3)nc2C)cs1	1.1	1.5	73.1*	1.8	-8.2	33.0*	-5.4
COc1ccc2c(c1)c(C(=O)CN1CCN(Cc3ccccc3)CC1)c(C)n2C	.	-1.9	28.1*	-1.4	.	-6.5	-12.2
COc1ccc(-c2cc(C)nc3c(-c4ccccc4)cnn23)cc1	0.5	28.2	20.9*	32.3	51.4*	45.2*	28.1*
O=C(NCc1ccc(F)cc1)c1cc(C2CCCCN2C(=O)CCc2ccccc2)on1 (centres undefined)	.	.	.	20.7	.	.	.
CCn1cc(C(=O)Nc2ncccc2O)c(=O)c2cc(F)c(N3CCN(C(=O)c4ccco4)CC3)cc21	.	.	-4.0	26.0	.	.	.
COc1ccccc1/C=N/Nc1nncc2ccccc12	0.5	12.7	0.8	19.5	48.4	.	.
O=C(c1cc(-c2ccc(Cl)cc2Cl)on1)N1CCCC1	.	.	37.0*	66.5*	.	55.5*	57.1*
COc1ccc(OC)c(Nc2nc(-c3sc(N)nc3C)cs2)c1	1	2.8	26.0*	-6.3	-2.6	2.3	-6.6
COc1ccc(C(=O)Nc2cccc(/C=C/c3nc4ccccc4c(=O)[nH]3)c2)cc1	.	9.0	28.3*	76.3*	.	9.6	-8.6
Cc1cc(C(=O)CSc2nc3ccc(Cl)cc3[nH]2)c(C)n1Cc1ccco1	.	.	.	13.0	.	.	.
Cc1cc(NC(=O)c2ccccc2)cc(NC(=O)c2ccccc2)c1C	.	.	-6.2	14.0	.	.	.
O=C(O)c1ccc2nc(-c3ccccc3)c(-c3ccccc3)nc2c1	1	4.3	41.7*	10.4	-2.2	51.1*	37.3*
CCN(CC)C(=O)CSc1ncnc2sccc12	1	9.0	0.9	3.8	-4.7	.	.
OC[C@H]1O[C@@H](c2nc(-c3ccccc3Br)no2)[C@H](O)[C@@H](O)[C@H]1O	.	.	.	3.9	.	.	.
Cc1ccccc1Nc1c(F)c(F)c(F)c(F)c1C(=O)O	1.1	8.0	3.2	-3.2	-6.1	.	.
Cn1ccc(C(=O)Nc2sc3c(c2C(N)=O)CCCCC3)n1	.	.	18.6*	37.2	.	37.8*	19.0*
Cc1cc(C)c(C(=O)c2ccccc2C(=O)O)c(C)c1	.	.	.	0.4	.	.	.
O=C(Nc1ccc(NC(=O)C2CC2)nc1)c1cnccn1	0.9	3.5	-1.3	0.2	10.3	.	.
Cc1ccc(-c2cc(C(=O)N3CCOCC3)no2)cc1	.	.	62.0*	69.2*	.	68.4*	56.7*
O=C(O)c1cc(N/N=C/c2c[nH]c3ccccc23)ccc1Cl	.	.	40.1*	9.5	.	37.6*	-10.0
CCCOC(=O)Nc1ccc(N2CCCCC2)cc1	0.4	38.4	20.6*	33.5	58.6*	33.5*	20.9*
c1ccc(-c2ccc(-c3ccccn3)nn2)nc1	0.4	16.3	27.6*	.	59.7*	54.1*	36.0*
N#CC(C#N)=c1ccc2c(c1)NC1(CCCCC1)N=2	0.7	12.3	51.7*	-7.8	26.2	6.8	1.0
O=C(O)c1cccc(-c2nc3ccccc3[nH]2)c1	0.5	22.1	72.7*	46.4	48.4	80.2*	60.1*
CCOC(=O)c1ccc(NC(=O)Cn2ncc(Cl)c(Cl)c2=O)cc1	1.1	9.3	3.0	5.8	-6.7	.	.
SMILES	FLuc act counter	PPC-1+TRAIL kill	HSP90 refold inh	TRAIL sens C8	FLuc inhib CS	HSP90 confirm	FLuc counter
COc1ccc(-n2nc(C(=O)NCC(=O)N3CCN(c4ccc(F)cc4)CC3)c3ccccc3c2=O)c(OC)c1	.	.	-5.5	27.7	.	.	.
Cc1ccccc1-c1cnc(C(O)c2ccc(-c3ccccc3)cc2)[nH]1 (centres undefined)	.	.	.	6.0	.	.	.
Cc1cc(NS(=O)(=O)c2ccc(Nc3nc(-c4sc(NC(=O)c5ccccc5)nc4C)cs3)cc2)no1	1	9.7	32.8*	.	-1.7	14.1	-8.3
CC(=NCc1ccco1)c1c(C)[nH]n(-c2nc3ccccc3s2)c1=O	0.6	28.3	31.6*	30.6	35.1	49.7*	16.5*
COC(=O)Cc1ccc(NC(=S)N2CCN(c3cc(Cl)ccc3C)CC2)cc1	1.1	19.4	-3.1	22.0	-6.9	.	.
O=C(Nc1ccc(N2CCOCC2)cc1)C1CCN(S(=O)(=O)Cc2ccccc2)CC1	1	6.1	25.3*	-2.9	-1.2	0.4	-5.1
Cn1cccc1C(=O)NC(=O)COC(=O)C12CC3CC(CC(O)(C3)C1)C2	0.4	-11.4	42.8*	2.0	57.3*	53.7*	44.2*
Oc1ccc2nnc3c(Br)cnn3c2c1	.	.	-2.2	-17.2	.	.	.
CCOc1c(Cl)cc(C(=O)Nc2cccc(C(=O)O)c2)cc1Cl	0.8	19.8	30.2*	10.8	23.2	47.4*	9.8*
Cc1nnc(N/N=C/c2ccc([N+](=O)[O-])cc2)n1N	1	9.7	0.5	-6.2	-1.3	.	.
CCc1sc(C(=O)Nc2ncccc2O)cc1C	.	.	22.3*	35.9	.	52.1*	41.6*
COc1ccc(/C=C2\Oc3cc(OCC(=O)N4CC(O)C[C@H]4C(=O)O)ccc3C2=O)cc1OC (some centres undefined)	.	.	-5.2	-2.9	.	.	.
C[C@H](NC(=O)c1nc[nH]c1C(=O)NCC(=O)OCc1ccccc1)C(=O)OC(C)(C)C	.	.	62.0*	7.2	.	-9.6	-16.5
COc1cccc(-c2cc3nc4c(c(NCC(C)(C)CN(C)C)n3n2)CCCC4)c1	1	.	45.5*	11.8	1.6	44.1*	2.9
CC(=O)/C(=C\N(C)C)Sc1ccc(C)cc1	.	9.7	32.7*	-7.8	.	3.9	-0.2
CCOC(=O)N/N=C/c1cn(CCCOc2ccc(C)cc2)c2ccccc12	1	11.1	18.5*	18.7	-2.6	9.0	-7.0
Cc1ccc(C(=O)NC2CCCCCCC2)c(Cl)c1	.	.	41.9*	60.6*	.	63.5*	53.1*
CCN(CC)c1ccc(/C=N/NC(=O)c2ccoc2C)cc1	.	-2.9	31.5*	15.9	.	58.9*	54.0*
Cc1ccc2nc(-c3cccc(N)c3)[nH]c2c1	0.1	42.8	17.8*	67.7*	87.9*	45.3*	32.5*
Cc1cccc(OCc2nnc(SCC(=O)O)n2-c2ccccc2)c1	.	.	-0.5	-9.6	.	.	.
O=C(Nc1nc(-c2ccncc2)cs1)c1ccco1	1	-10.5	-3.0	-3.1	4.2	.	.
N#C/C(=C\c1ccc(-c2ccc(C(=O)O)cc2)o1)C(=O)Nc1ccc(F)cc1	.	.	-3.0	13.8	.	.	.
O=C(Nc1ccc(NC(=O)c2cccs2)cc1)c1cccs1	.	.	-0.7	11.9	.	.	.
COc1ccc(C2=NN(c3ccccc3)C(=O)/C2=C\c2ccc(O)c(OC)c2)cc1	1	11.2	24.8*	-5.3	-0.7	-10.0	-5.4
O=C(NC1=NCCS1)c1ccc(Cl)cc1	.	.	-1.0	7.3	.	.	.
COc1ccc(C(=O)OCCOc2ccccc2C(C)=O)c(O)c1	1	12.7	28.2*	-9.5	-2.2	6.8	-4.4
